Data on 20 compounds can be found in ChEMBL document CHEMBL2321783, “Structure-activity relationships of peptides incorporating a bioactive reverse-turn heterocycle at the melanocortin receptors: identification of a 5800-fold mouse melanocortin-3 receptor (mMC3R) selective antagonist/partial agonist versus the mouse melanocortin-4 receptor (mMC4R)” (J Med Chem, 2013).

Common to all, as to type: functional, cell-based
In assay [1] the target is T1, Melanocortin receptor 3 (Mus musculus, UniProt P33033). Kind of assay: Agonist activity at mouse MC3 receptor expressed in HEK293 cells after 6 hrs by cAMP-based beta-galactosidase reporter gene assay. The procedure, abridged: (§1)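 HEK-293 cells stably expressing the mouse receptor, kept in DMEM with 10% fetal calf serum, transfected with CRE/β-galactosidase reporter. Efficacy is relative to NDP-MSH on the same plate. EC50 is the mean of duplicate wells from three or more independent experiments, fitted by nonlinear least squares.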
For orientation: A reporter such as luciferase makes a cellular process visible.

The target of another assay is Melanocortin receptor 5 (Mus musculus, UniProt P41149). The experiment in a line: Agonist activity at mouse MC5 receptor expressed in HEK293 cells after 6 hrs by cAMP-based beta-galactosidase reporter gene assay. A digest of the protocol: as §1
In assay [2] the target is Melanocyte-stimulating hormone receptor (Mus musculus, UniProt Q01727). The experiment in a line: Agonist activity at mouse MC1 receptor expressed in HEK293 cells after 6 hrs by cAMP-based beta-galactosidase reporter gene assay. A digest of the protocol: as §1
For another assay, the target named is Melanocortin receptor 4 (Mus musculus, UniProt P56450). The experiment in a line: Agonist activity at mouse MC4 receptor expressed in HEK293 cells after 6 hrs by cAMP-based beta-galactosidase reporter gene assay. The procedure, abridged:
as §1

Assay [3] has as its target T1, Melanocortin receptor 3. The experiment in a line: Antagonist activity at mouse MC3 receptor expressed in HEK293 cells after 6 hrs by cAMP-based beta-galactosidase reporter gene assay. The settings on record: read-out: pA2 (converted).
The target in assay [4] is Melanocortin receptor 3 (Mus musculus) (UniProt P33033). Kind of assay: Partial agonist activity at mouse MC3 receptor expressed in HEK293 cells at 10^-4 M to 10^-12 M after 6 hrs by cAMP-based beta-galactosidase reporter gene assay. A digest of the protocol: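 In the mMC3R HEK-293 CRE/β-galactosidase reporter assay, cells were exposed 6 h to peptide at 10^-4 to 10^-12 M in IBMX/BSA medium. Maximal efficacy is expressed relative to NDP-MSH run on the same plate.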

Each structure is given as a SMILES string.

Chain of Melanocyte-stimulating hormone receptor (Q01727 whole entry): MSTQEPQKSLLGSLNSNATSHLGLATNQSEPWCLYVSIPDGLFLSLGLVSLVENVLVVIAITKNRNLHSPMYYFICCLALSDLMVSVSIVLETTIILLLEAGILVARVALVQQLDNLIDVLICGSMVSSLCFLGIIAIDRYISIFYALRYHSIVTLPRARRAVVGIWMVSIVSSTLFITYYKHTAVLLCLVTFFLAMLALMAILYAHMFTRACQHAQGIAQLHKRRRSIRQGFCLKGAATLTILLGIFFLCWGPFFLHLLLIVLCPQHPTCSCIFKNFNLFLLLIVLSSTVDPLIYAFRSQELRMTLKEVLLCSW
Chain of Melanocortin receptor 4 (P56450 whole entry): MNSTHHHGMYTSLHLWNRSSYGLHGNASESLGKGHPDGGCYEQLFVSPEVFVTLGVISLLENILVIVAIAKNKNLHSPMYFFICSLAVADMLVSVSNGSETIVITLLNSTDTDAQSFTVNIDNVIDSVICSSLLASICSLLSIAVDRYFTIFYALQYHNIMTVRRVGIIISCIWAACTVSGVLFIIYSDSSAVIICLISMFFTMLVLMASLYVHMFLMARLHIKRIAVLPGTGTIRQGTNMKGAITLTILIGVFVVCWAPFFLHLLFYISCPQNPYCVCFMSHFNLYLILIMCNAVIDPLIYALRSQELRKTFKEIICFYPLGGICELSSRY
T1 sequence (P33033 whole entry): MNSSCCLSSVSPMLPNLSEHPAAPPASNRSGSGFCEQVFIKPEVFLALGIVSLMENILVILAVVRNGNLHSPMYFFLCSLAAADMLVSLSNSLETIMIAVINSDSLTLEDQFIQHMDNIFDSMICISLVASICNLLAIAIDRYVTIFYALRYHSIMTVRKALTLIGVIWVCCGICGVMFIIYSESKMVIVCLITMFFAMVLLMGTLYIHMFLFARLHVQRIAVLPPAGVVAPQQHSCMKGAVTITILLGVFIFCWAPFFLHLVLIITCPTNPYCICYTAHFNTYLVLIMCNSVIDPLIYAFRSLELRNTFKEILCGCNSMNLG
Chain of Melanocortin receptor 5 (P41149 whole entry): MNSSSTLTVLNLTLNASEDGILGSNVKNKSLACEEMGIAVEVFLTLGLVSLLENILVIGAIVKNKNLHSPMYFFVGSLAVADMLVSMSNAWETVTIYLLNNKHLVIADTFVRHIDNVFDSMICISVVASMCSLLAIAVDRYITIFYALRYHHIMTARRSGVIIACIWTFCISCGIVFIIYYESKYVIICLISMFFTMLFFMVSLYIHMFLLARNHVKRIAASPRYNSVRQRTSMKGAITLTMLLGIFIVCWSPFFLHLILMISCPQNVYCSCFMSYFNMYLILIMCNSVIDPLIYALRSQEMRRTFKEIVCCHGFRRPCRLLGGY
Chain of Melanocortin receptor 3 (Mus musculus) (P33033 whole entry): as the sequence (P33033 whole entry) above

For the compound `C[C@@H]1NC(=O)[C@H](CC(N)=O)NC(=O)[C@H](Cc2ccc3ccccc3c2)N2C[C@H](CCCNC(=N)N)NC(=O)[C@@H](CSCC2=O)NC(=O)[C@@H](Cc2ccccc2)NC(=O)[C@H](Cc2cnc[nH]2)NC(=O)[C@@H](NC(=O)[C@@H](N)Cc2ccc(O)cc2)CSSC[C@@H](C(=O)N[C@@H](Cc2ccc(O)cc2)C(N)=O)NC(=O)[C@H](Cc2ccccc2)NC1=O`, a half-maximal effect at Melanocortin receptor 3 [1] (EC50) was put at 200 nM.

As to `C[C@@H]1NC(=O)[C@H](CC(N)=O)NC(=O)[C@H](Cc2c[nH]c3ccccc23)N2C[C@H](CCCNC(=N)N)NC(=O)[C@@H](CSCC2=O)NC(=O)[C@@H](Cc2ccc(I)cc2)NC(=O)[C@H](Cc2cnc[nH]2)NC(=O)[C@@H](NC(=O)[C@@H](N)Cc2ccc(O)cc2)CSSC[C@@H](C(=O)N[C@@H](Cc2ccc(O)cc2)C(N)=O)NC(=O)[C@H](Cc2ccccc2)NC1=O`, the EC50 (commonly the midpoint of the concentration-response curve) at Melanocortin receptor 3 [1] stood at 49 nM.

In turn, `C[C@@H]1NC(=O)[C@H](CC(N)=O)NC(=O)[C@H](Cc2c[nH]c3ccccc23)N2C[C@H](CCCN=C(N)N)NC(=O)[C@@H](CSCC2=O)NC(=O)[C@@H]2CCCN2C(=O)[C@H](Cc2cnc[nH]2)NC(=O)[C@@H](NC(=O)[C@@H](N)Cc2ccc(O)cc2)CSSC[C@@H](C(=O)N[C@@H](Cc2ccc(O)cc2)C(N)=O)NC(=O)[C@H](Cc2ccccc2)NC1=O` yielded an EC50 on Melanocortin receptor 3 [1] of 10300 nM.

For `C[C@@H]1NC(=O)[C@H](CC(N)=O)NC(=O)[C@H](Cc2c[nH]c3ccccc23)N2C[C@H](C)NC(=O)[C@@H](CSCC2=O)NC(=O)[C@@H](Cc2ccccc2)NC(=O)[C@H](Cc2cnc[nH]2)NC(=O)[C@@H](NC(=O)[C@@H](N)Cc2ccc(O)cc2)CSSC[C@@H](C(=O)N[C@@H](Cc2ccc(O)cc2)C(N)=O)NC(=O)[C@H](Cc2ccccc2)NC1=O`, the response on Melanocortin receptor 3 [1] was half-maximal at 8070 nM (EC50).

On to `C[C@@H]1NC(=O)[C@H](Cc2cnc[nH]2)NC(=O)[C@@H](NC(=O)[C@@H](N)Cc2ccc(O)cc2)CSSC[C@@H](C(=O)N[C@@H](Cc2ccc(O)cc2)C(N)=O)NC(=O)[C@H](Cc2ccccc2)NC(=O)[C@H](C)NC(=O)[C@H](CC(N)=O)NC(=O)[C@H](Cc2c[nH]c3ccccc23)N2C[C@H](CCCN=C(N)N)NC(=O)[C@@H](CSCC2=O)NC1=O`, for which the EC50 on Melanocortin receptor 3 [1] is 7720 nM; on Melanocortin receptor 5 it was 7700 nM; in assay [2], 12500 nM; on Melanocortin receptor 4, 20100 nM.

`C[C@@H]1NC(=O)[C@H](CC(N)=O)NC(=O)[C@H](Cc2c[nH]c3ccccc23)N2C[C@H](CCCNC(=N)N)NC(=O)[C@@H](CSCC2=O)NC(=O)[C@@H](Cc2cccc3ccccc23)NC(=O)[C@H](Cc2cnc[nH]2)NC(=O)[C@@H](NC(=O)[C@@H](N)Cc2ccc(O)cc2)CSSC[C@@H](C(=O)N[C@@H](Cc2ccc(O)cc2)C(N)=O)NC(=O)[C@H](Cc2ccccc2)NC1=O`: at Melanocortin receptor 3 [1], the EC50 was determined as 190 nM.

Regarding `C[C@@H]1NC(=O)[C@H](CC(N)=O)NC(=O)[C@H](Cc2c[nH]c3ccccc23)NC(=O)[C@H](CCCN=C(N)N)NC(=O)[C@@H](Cc2ccccc2)NC(=O)[C@H](Cc2cnc[nH]2)NC(=O)[C@@H](NC(=O)[C@@H](N)Cc2ccc(O)cc2)CSSC[C@@H](C(=O)N[C@@H](Cc2ccc(O)cc2)C(N)=O)NC(=O)[C@H](Cc2ccccc2)NC1=O`, the EC50 at Melanocortin receptor 3 [1] stood at 1.7 nM; at Melanocortin receptor 5, 1.45 nM; in assay [2], 0.3 nM; at Melanocortin receptor 4 it was 0.17 nM.

The compound `C[C@@H]1NC(=O)[C@H](CC(N)=O)NC(=O)[C@H](Cc2c[nH]c3ccccc23)N2C[C@H](CCCCNC(=N)N)NC(=O)[C@@H](CSCC2=O)NC(=O)[C@@H](Cc2ccccc2)NC(=O)[C@H](Cc2cnc[nH]2)NC(=O)[C@@H](NC(=O)[C@@H](N)Cc2ccc(O)cc2)CSSC[C@@H](C(=O)N[C@@H](Cc2ccc(O)cc2)C(N)=O)NC(=O)[C@H](Cc2ccccc2)NC1=O` returned an EC50 at Melanocortin receptor 3 [1] of 1830 nM.

As for `C[C@@H]1NC(=O)[C@H](CC(N)=O)NC(=O)[C@H](Cc2ccc(-c3ccccc3)cc2)N2C[C@H](CCCN=C(N)N)NC(=O)[C@@H](CSCC2=O)NC(=O)[C@@H](Cc2ccccc2)NC(=O)[C@H](Cc2cnc[nH]2)NC(=O)[C@@H](NC(=O)[C@@H](N)Cc2ccc(O)cc2)CSSC[C@@H](C(=O)N[C@@H](Cc2ccc(O)cc2)C(N)=O)NC(=O)[C@H](Cc2ccccc2)NC1=O`, the midpoint of the response on Melanocortin receptor 3 [1], the EC50, lay at 230 nM.

For `C[C@@H]1NC(=O)[C@H](CC(N)=O)NC(=O)[C@H](Cc2c[nH]c3ccccc23)N2C[C@H](CCCNC(=N)N)NC(=O)[C@@H](CSCC2=O)NC(=O)[C@@H](Cc2ccccc2)NC(=O)[C@H](Cc2ccccc2)NC(=O)[C@@H](NC(=O)[C@@H](N)Cc2ccc(O)cc2)CSSC[C@@H](C(=O)N[C@@H](Cc2ccc(O)cc2)C(N)=O)NC(=O)[C@H](Cc2ccccc2)NC1=O`, the concentration giving a half-maximal response (EC50) at Melanocortin receptor 3 [1] was found to be 4500 nM.

Regarding `C[C@@H]1NC(=O)[C@H](CC(N)=O)NC(=O)[C@H](Cc2c[nH]c3ccccc23)N2C[C@H](CCCN=C(N)N)NC(=O)[C@@H](CSCC2=O)NC(=O)[C@@H](Cc2ccc3ccccc3c2)NC(=O)[C@H](Cc2cnc[nH]2)NC(=O)[C@@H](NC(=O)[C@@H](N)Cc2ccc(O)cc2)CSSC[C@@H](C(=O)N[C@@H](Cc2ccc(O)cc2)C(N)=O)NC(=O)[C@H](Cc2ccccc2)NC1=O`, the Kb on Melanocortin receptor 3 [3] is 25.1 nM.

Take `C[C@@H]1NC(=O)[C@H](CC(N)=O)NC(=O)[C@H](Cc2c[nH]c3ccccc23)N2C[C@H](CCCNC(=N)N)NC(=O)[C@@H](CSCC2=O)NC(=O)[C@@H](Cc2ccc3ccccc3c2)NC(=O)[C@H](Cc2cnc[nH]2)NC(=O)[C@@H](NC(=O)[C@@H](N)Cc2ccc(O)cc2)CSSC[C@@H](C(=O)N[C@@H](Cc2ccc(O)cc2)C(N)=O)NC(=O)[C@H](Cc2ccccc2)NC1=O`: in assay [4], the Emax (in general, the size of the effect at its maximum, as opposed to the concentration needed) stood at 20%.

Compound `C[C@@H]1NC(=O)[C@H](CC(N)=O)NC(=O)[C@H](Cc2c[nH]c3ccccc23)N2C[C@H](CCCNC(=N)N)NC(=O)[C@@H](CSCC2=O)NC(=O)[C@@H](Cc2ccccc2)NC(=O)[C@@H]2CCCN2C(=O)[C@@H](NC(=O)[C@@H](N)Cc2ccc(O)cc2)CSSC[C@@H](C(=O)N[C@@H](Cc2ccc(O)cc2)C(N)=O)NC(=O)[C@H](Cc2ccccc2)NC1=O` had an EC50 on Melanocortin receptor 3 [1] of 1900 nM.

`C[C@@H]1NC(=O)[C@H](CC(N)=O)NC(=O)[C@H](Cc2c[nH]c3ccccc23)N2C[C@H](CCCCN)NC(=O)[C@@H](CSCC2=O)NC(=O)[C@@H](Cc2ccccc2)NC(=O)[C@H](Cc2cnc[nH]2)NC(=O)[C@@H](NC(=O)[C@@H](N)Cc2ccc(O)cc2)CSSC[C@@H](C(=O)N[C@@H](Cc2ccc(O)cc2)C(N)=O)NC(=O)[C@H](Cc2ccccc2)NC1=O` returned an EC50 at Melanocortin receptor 3 [1] of 2540 nM.

At Melanocortin receptor 3 [1], `C[C@@H]1NC(=O)[C@H](CC(N)=O)NC(=O)[C@@H](Cc2ccc3ccccc3c2)N2C[C@H](CCCNC(=N)N)NC(=O)[C@@H](CSCC2=O)NC(=O)[C@@H](Cc2ccccc2)NC(=O)[C@H](Cc2cnc[nH]2)NC(=O)[C@@H](NC(=O)[C@@H](N)Cc2ccc(O)cc2)CSSC[C@@H](C(=O)N[C@@H](Cc2ccc(O)cc2)C(N)=O)NC(=O)[C@H](Cc2ccccc2)NC1=O` gave an EC50 of 180 nM.

At Melanocortin receptor 3 [1], `C[C@@H]1NC(=O)[C@H](CC(N)=O)NC(=O)[C@H](Cc2c[nH]c3ccccc23)N2C[C@H](CCCN=C(N)N)NC(=O)[C@@H](CSCC2=O)NC(=O)[C@@H](Cc2ccccc2)NC(=O)[C@H](Cc2cnc[nH]2)NC(=O)[C@@H](NC(=O)[C@@H](N)Cc2ccc(O)cc2)CSSC[C@@H](C(=O)N[C@@H](Cc2ccc(O)cc2)C(N)=O)NC(=O)[C@H](Cc2ccccc2)NC1=O` registered an EC50 of 324 nM.

For `C[C@@H]1NC(=O)[C@@H](NC(=O)[C@@H](N)Cc2ccc(O)cc2)CSSC[C@@H](C(=O)N[C@@H](Cc2ccc(O)cc2)C(N)=O)NC(=O)[C@H](Cc2ccccc2)NC(=O)[C@H](C)NC(=O)[C@H](CC(N)=O)NC(=O)[C@H](Cc2c[nH]c3ccccc23)N2C[C@H](CCCNC(=N)N)NC(=O)[C@@H](CSCC2=O)NC(=O)[C@@H](Cc2ccccc2)NC1=O`, a half-maximal response on Melanocortin receptor 3 [1] (EC50) required 4020 nM.

Consider `C[C@@H]1NC(=O)[C@H](CC(N)=O)NC(=O)[C@H](Cc2c[nH]c3ccccc23)N2C[C@H](CCCN=C(N)N)NC(=O)[C@H](CSCC2=O)NC(=O)[C@@H](Cc2ccccc2)NC(=O)[C@H](Cc2cnc[nH]2)NC(=O)[C@@H](NC(=O)[C@@H](N)Cc2ccc(O)cc2)CSSC[C@@H](C(=O)N[C@@H](Cc2ccc(O)cc2)C(N)=O)NC(=O)[C@H](Cc2ccccc2)NC1=O`, for which the EC50 at Melanocortin receptor 5 (hek293) worked out at 46 nM; in assay [2] (hek293), 2.4 nM; on Melanocortin receptor 4 (hek293) it was 190 nM.

Consider `C[C@@H]1NC(=O)[C@@H](NC(=O)[C@@H](N)Cc2ccc(O)cc2)CSSC[C@@H](C(=O)N[C@@H](Cc2ccc(O)cc2)C(N)=O)NC(=O)[C@H](Cc2ccccc2)NC(=O)[C@H](C)NC(=O)[C@H](CC(N)=O)NC(=O)[C@H](Cc2c[nH]c3ccccc23)N2C[C@H](CCCNC(=N)N)NC(=O)[C@H](CSCC2=O)NC(=O)[C@@H](Cc2ccccc2)NC1=O`, for which the values for the EC50 (on Melanocortin receptor 5 (hek293); in assay [2] (hek293); on Melanocortin receptor 4 (hek293)) were 690 nM, 52 nM and 705 nM, respectively.

The compound `C[C@@H]1NC(=O)[C@H](CC(N)=O)NC(=O)[C@H](C)N2C[C@H](CCCNC(=N)N)NC(=O)[C@@H](CSCC2=O)NC(=O)[C@@H](Cc2ccccc2)NC(=O)[C@H](Cc2cnc[nH]2)NC(=O)[C@@H](NC(=O)[C@@H](N)Cc2ccc(O)cc2)CSSC[C@@H](C(=O)N[C@@H](Cc2ccc(O)cc2)C(N)=O)NC(=O)[C@H](Cc2ccccc2)NC1=O` yielded an EC50 at Melanocortin receptor 3 [1] of 2230 nM.
